Assay results collected from several papers.
Target: Phosphorylase b kinase gamma catalytic chain, skeletal muscle/heart isoform (PHKG1, Homo sapiens, UniProt Q16816)

`CC1CCCN1c1nccc(-c2cnn3ncccc23)n1` (stereo not shown) gave a remaining binding of 100% (binding; 1 µM).
`COc1cnc(Nc2cccc(S(N)(=O)=O)c2)nc1N1CCN(c2ccccc2)CC1` has a remaining binding of 97% (binding, competition with immobilised ligand; 1 µM).
`Cc1cnn2ncc(-c3ccnc(N(C)C)n3)c2c1` has a remaining binding of 85% (binding; 1 µM).
`O=C(NCCCN1CCOCC1)c1ccc(Nc2nccc(-c3cc4ccccc4s3)n2)cc1` has a remaining binding of 49% (binding, competition with immobilised ligand; 1 µM).
`N#CC1(c2ccccn2)CCN(Cc2cc(C(=O)N3CCCC3)c(=O)n3ccccc23)CC1` has a remaining binding of 100% (cell-free assay, competition with immobilised ligand; 1 µM).
`CN(c1nccc(-c2cnn3ncccc23)n1)C1CC1` has a remaining binding of 100% (binding; 1 µM).
The remaining binding of `CC(=O)C1=C(C)N(c2cccc(C(F)(F)F)c2)C(=O)N[C@@H]1c1ccc(C#N)nc1` is reported as 100% (cell-free assay, competition with immobilised ligand; 1 µM).
For `COc1ncc2cc3ccccc3nc2c1C#N`, the remaining binding was 83% (cell-free assay, competition with immobilised ligand; 5 µM).
For `O=C(NCCCN1CCOCC1)c1ccc(Nc2ncc(Cl)c(-c3ccc(Cl)s3)n2)cc1`, the remaining binding was 56% (binding, competition with immobilised ligand; 1 µM).
The remaining binding of `Cc1c(NC(=O)c2cc(C(N)=O)nc3cc(F)ccc23)c(C(F)(F)F)nn1Cc1ccc(C(C)(C)C)cc1` is reported as 100% (cell-free assay, competition with immobilised ligand; 1 µM).
The remaining binding of `CNC(=O)[C@@H]1CC[C@@H](n2c(-c3ccc4cnccc4c3)nc3ccc(C(=O)NCc4cccc(C(N)=O)c4)cc32)C1` is reported as 100% (binding, competition with immobilised ligand; 1 µM).
`CC(=O)c1c(NS(C)(=O)=O)c2cc(-c3ccc(Cl)cc3)c(-c3ccc(Cl)cc3Cl)nc2n(C)c1=O` gave a remaining binding of 94% (cell-free assay, competition with immobilised ligand; 1 µM).
For `CCN1CCN(Cc2ccc(C(=O)Nc3ccc(C)c(Oc4ccc5c(c4)CC(=O)N5)c3)cc2C(F)(F)F)CC1`, the remaining binding was 100% (binding, competition with immobilised ligand; 1 µM).
`C[C@H]1CCN(c2nccc(-c3cnn4ncccc34)n2)C1` has a remaining binding of 100% (binding; 1 µM).
`CCCOc1ccc([C@@H]2[C@@H](C(=O)O)[C@H](c3ccc4c(c3)OCO4)CN2CC(=O)Nc2c(CC)cccc2CC)cc1` has a remaining binding of 97% (cell-free assay, competition with immobilised ligand; 1 µM).
The remaining binding of `N[C@H]1CCN(c2nccc(-c3cnn4ncccc34)n2)C1` is reported as 84% (binding; 1 µM).
`Cc1nc(N2CC[C@@H](O)C2)ncc1-c1cc(C(F)(F)F)cc2[nH]ncc12` gave a remaining binding of 81% (cell-free assay, competition with immobilised ligand; 1 µM).
With `Nc1ncc2c(n1)-c1c([nH]c3ccc(C#CC4CC4)cc13)CCCC2` the remaining binding was 93% (binding, competition with immobilised ligand; 1 µM).
The remaining binding of `COc1ccnn2ncc(-c3ccnc(N(C)C)n3)c12` is reported as 100% (binding; 1 µM).
With `O=C(Nc1c[nH]nc1C(=O)NC1CCNCC1)c1cc(F)cc(F)c1` the remaining binding was 93% (binding, competition with immobilised ligand; 1 µM).
The remaining binding of `O=C(c1ccc(Nc2ncc(Cl)c(-c3cc4ccccc4s3)n2)cc1)N1CCC(N2CCCC2)CC1` is reported as 54% (binding, competition with immobilised ligand; 1 µM).
For `CO[C@H]1CC[C@H](CNc2ccc(S(=O)(=O)NC(=O)c3ccc(N4CCN(CC5=C(c6ccc(Cl)cc6)CC(C)(C)CC5)CC4)cc3Oc3cnc4[nH]ccc4c3)cc2[N+](=O)[O-])CC1`, the remaining binding was 100% (cell-free assay, competition with immobilised ligand; 1 µM).
